Active and inactive are the calls of the source. The rule behind the calls is not given here.
How the values were obtained:
[1] = molecular target: T1, Fatty-acid amide hydrolase 1 (Mus musculus) (UniProt O08914); experiment: Inhibition of mouse brain FAAH at 10 uM after 30 mins by FP-rhodamine ABPP-based SDS-PAGE analysis relative to control
T1 sequence (whole entry): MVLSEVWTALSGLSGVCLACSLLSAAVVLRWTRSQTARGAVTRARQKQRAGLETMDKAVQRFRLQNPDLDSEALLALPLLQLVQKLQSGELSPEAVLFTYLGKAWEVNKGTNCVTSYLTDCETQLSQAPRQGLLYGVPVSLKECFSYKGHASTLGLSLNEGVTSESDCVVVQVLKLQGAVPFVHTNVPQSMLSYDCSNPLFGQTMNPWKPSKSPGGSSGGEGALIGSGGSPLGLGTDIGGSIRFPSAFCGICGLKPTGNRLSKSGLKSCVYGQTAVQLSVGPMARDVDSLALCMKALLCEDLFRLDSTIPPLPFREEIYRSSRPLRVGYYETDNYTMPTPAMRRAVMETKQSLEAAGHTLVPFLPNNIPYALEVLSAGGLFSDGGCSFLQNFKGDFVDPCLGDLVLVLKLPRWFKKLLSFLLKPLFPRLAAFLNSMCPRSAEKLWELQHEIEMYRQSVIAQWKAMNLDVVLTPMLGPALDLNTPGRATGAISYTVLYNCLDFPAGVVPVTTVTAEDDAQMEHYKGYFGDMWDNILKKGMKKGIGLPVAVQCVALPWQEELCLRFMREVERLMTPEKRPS

[2] = molecular target: T2, Monoacylglycerol lipase ABHD6 (Mus musculus) (UniProt Q8R2Y0); experiment: Inhibition of ABHD6 in FP-rhodamine-labelled mouse brain membrane at 10 nM preincubated for 30 mins followed by FP-rhodamine labelling measured after 30 mins by gel-based competitive ABPP assay; format: tissue-based
T2 sequence (whole entry): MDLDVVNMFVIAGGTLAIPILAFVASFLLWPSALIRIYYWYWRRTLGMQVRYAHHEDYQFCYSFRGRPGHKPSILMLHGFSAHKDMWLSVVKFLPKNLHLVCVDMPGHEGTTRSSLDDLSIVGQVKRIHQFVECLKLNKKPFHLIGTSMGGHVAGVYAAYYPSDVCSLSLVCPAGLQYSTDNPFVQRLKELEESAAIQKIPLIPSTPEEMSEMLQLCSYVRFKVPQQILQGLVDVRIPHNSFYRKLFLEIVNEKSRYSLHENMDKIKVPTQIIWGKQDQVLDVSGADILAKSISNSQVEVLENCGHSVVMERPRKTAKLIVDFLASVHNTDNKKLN
In short: (§1)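 Mouse brain membrane proteome (1 mg/mL) preincubated with compound for 30 min at 37 °C, then labelled with FP-rhodamine or HT-01 (1 μM final) for 30 min at 37 °C. Quenched in SDS loading buffer, run on 10% SDS-PAGE and scanned for in-gel fluorescence. Bands assigned by gel migration.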

[3] = molecular target: T3, Acylamino-acid-releasing enzyme (Mus musculus) (UniProt Q8R146); experiment: Inhibition of FP-rhodamine-labelled recombinant mouse APEH at 10 uM preincubated for 30 mins followed by FP-rhodamine labelling measured after 30 mins by gel-based competitive ABPP assay
T3 sequence (whole entry): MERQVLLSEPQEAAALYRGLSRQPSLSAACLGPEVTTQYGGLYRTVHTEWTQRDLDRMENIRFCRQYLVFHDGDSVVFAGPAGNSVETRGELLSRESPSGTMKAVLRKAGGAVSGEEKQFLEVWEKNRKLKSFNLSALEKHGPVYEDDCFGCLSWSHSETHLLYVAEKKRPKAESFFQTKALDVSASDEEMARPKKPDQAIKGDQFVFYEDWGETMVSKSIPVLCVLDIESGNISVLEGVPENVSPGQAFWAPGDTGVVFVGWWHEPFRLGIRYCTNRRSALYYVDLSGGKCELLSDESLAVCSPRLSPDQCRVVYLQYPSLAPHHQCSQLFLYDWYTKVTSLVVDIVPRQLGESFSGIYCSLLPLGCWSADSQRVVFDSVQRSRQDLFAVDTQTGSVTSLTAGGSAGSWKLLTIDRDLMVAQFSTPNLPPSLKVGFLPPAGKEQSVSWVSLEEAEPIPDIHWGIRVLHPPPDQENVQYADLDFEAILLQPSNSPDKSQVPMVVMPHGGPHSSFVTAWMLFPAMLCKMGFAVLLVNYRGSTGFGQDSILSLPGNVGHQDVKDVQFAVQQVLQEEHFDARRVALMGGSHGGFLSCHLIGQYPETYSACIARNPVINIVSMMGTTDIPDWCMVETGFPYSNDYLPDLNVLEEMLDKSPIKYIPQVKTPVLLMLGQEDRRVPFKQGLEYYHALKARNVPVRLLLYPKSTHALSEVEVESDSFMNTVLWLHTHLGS

[4] = molecular target: Acyl-protein thioesterase 1 (Mus musculus) (UniProt P97823); experiment: Inhibition of FP-rhodamine-labelled recombinant mouse LYPLA1 at 10 uM preincubated for 30 mins followed by FP-rhodamine labelling measured after 30 mins by gel-based competitive ABPP assay
[5] = molecular target: T4, Diacylglycerol lipase-beta (Mus musculus) (UniProt Q91WC9); experiment: Inhibition of FP-rhodamine-labelled recombinant mouse DAGLbeta expressed in HEK293T cells at 1 uM preincubated for 30 mins followed by FP-rhodamine labelling measured after 30 mins by gel-based competitive ABPP assay; format: cell-based; settings: HEK-293T
T4 sequence (whole entry): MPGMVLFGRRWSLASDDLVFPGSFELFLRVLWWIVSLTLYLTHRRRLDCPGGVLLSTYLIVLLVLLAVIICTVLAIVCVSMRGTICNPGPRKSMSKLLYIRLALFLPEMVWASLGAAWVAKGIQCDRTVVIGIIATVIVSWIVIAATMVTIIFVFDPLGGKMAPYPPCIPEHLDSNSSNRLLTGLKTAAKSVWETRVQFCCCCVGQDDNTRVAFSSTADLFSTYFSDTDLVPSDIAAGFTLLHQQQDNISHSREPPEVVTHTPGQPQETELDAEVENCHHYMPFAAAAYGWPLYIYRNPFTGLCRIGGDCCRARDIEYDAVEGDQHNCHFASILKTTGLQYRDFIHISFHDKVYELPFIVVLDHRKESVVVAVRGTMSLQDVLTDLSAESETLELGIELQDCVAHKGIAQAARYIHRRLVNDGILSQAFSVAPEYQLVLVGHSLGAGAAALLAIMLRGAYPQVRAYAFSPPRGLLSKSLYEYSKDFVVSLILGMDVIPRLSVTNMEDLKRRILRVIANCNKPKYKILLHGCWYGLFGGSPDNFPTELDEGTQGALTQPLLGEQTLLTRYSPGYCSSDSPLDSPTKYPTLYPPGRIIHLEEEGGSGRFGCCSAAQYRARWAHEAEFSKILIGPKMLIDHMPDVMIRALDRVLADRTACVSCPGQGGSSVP
In short: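 Mouse DAGLβ transiently overexpressed in HEK293T. Lysate diluted to 0.3 mg/mL in 50 mM HEPES pH 7.2, 100 mM NaCl, 5 mM CaCl₂, 0.1% Triton X-100, 10% DMSO. Compound preincubated 30 min at 37 °C, then 1 μM probe for 30 min at 37 °C, SDS-PAGE and in-gel fluorescence.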

[6] = molecular target: Acyl-protein thioesterase 2 (Mus musculus) (UniProt Q9WTL7); experiment: Inhibition of FP-rhodamine-labelled recombinant mouse LYPLA2 at 1 uM preincubated for 30 mins followed by FP-rhodamine labelling measured after 30 mins by gel-based competitive ABPP assay
[7] = molecular target: Acyl-protein thioesterase 1 (Mus musculus) (UniProt P97823); experiment: Inhibition of FP-rhodamine-labelled recombinant mouse LYPLA1 at 1 uM preincubated for 30 mins followed by FP-rhodamine labelling measured after 30 mins by gel-based competitive ABPP assay
[8] = molecular target: T2, Monoacylglycerol lipase ABHD6 (Mus musculus); experiment: Inhibition of ABHD6 in FP-rhodamine-labelled mouse brain membrane at 1 nM preincubated for 30 mins followed by FP-rhodamine labelling measured after 30 mins by gel-based competitive ABPP assay; format: tissue-based
In short: as §1

[9] = molecular target: T3, Acylamino-acid-releasing enzyme (Mus musculus); experiment: Inhibition of FP-rhodamine-labelled recombinant mouse APEH at 1 uM preincubated for 30 mins followed by FP-rhodamine labelling measured after 30 mins by gel-based competitive ABPP assay
[10] = molecular target: Acyl-protein thioesterase 2 (Mus musculus) (UniProt Q9WTL7); experiment: Inhibition of FP-rhodamine-labelled recombinant mouse LYPLA2 at 10 uM preincubated for 30 mins followed by FP-rhodamine labelling measured after 30 mins by gel-based competitive ABPP assay

Acyl-protein thioesterase 2 (Mus musculus), sequence (Q9WTL7 whole entry): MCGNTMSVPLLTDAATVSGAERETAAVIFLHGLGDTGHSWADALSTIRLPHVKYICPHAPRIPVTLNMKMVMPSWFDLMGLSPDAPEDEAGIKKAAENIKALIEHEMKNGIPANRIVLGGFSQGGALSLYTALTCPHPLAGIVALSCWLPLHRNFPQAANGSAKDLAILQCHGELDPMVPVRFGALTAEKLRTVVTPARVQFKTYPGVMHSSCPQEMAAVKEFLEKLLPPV
Acyl-protein thioesterase 1 (Mus musculus), sequence (P97823 whole entry): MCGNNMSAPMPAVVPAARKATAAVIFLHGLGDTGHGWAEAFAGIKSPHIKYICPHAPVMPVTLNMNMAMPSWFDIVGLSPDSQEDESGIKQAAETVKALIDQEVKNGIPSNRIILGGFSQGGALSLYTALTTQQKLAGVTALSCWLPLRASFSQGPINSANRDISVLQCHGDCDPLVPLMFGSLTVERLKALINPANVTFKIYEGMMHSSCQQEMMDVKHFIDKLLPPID

inhibition [1]: Active
inhibition [2]: 100%
inhibition [3]: Active
inhibition [4]: Active
inhibition [5]: 6%
inhibition [6]: Active
inhibition [7]: Active
inhibition [8]: 36%
inhibition [9]: Active
inhibition [10]: Active
SMILES: O=C(O)c1cccc(-c2ccc(-c3cn(C(=O)N4CCCCC4c4ccccc4)nn3)cc2)c1 (racemic)

Source: ChEMBL document CHEMBL3259629, “Discovery and optimization of piperidyl-1,2,3-triazole ureas as potent, selective, and in vivo-active inhibitors of α/β-hydrolase domain containing 6 (ABHD6)” (J Med Chem, 2013)
